The values that follow come from ChEMBL document CHEMBL4680093 (J Med Chem, 2016).

Data set [1] relates to Mus musculus. Put plainly: In-vivo inhibition of 11beta-HSD1 activity in C57BL/6 mouse epididymal fat assessed as reduction in cortisone to-cortisol conversion at 3 to 30 mg/kg, po measured after 2 to 6 hrs by ELISA. The data set is classed as functional, organism-based. Conditions: Epididymal fat pad, dose 3-30 mg/kg, time 2-6 hrs. The method, boiled down: (§1)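 Male C57BL/6 mice dosed orally once at 3, 10 or 30 mg/kg in sterile water containing 0.5% methylcellulose and 1% Tween80, then sacrificed at 2 or 6 h. Liver and epididymal fat pads incubated ex vivo in culture medium containing cortisone. Cortisol formed was measured by ELISA and reported as % inhibition versus vehicle.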
For orientation: In an ELISA, binding on a coated surface is turned into a signal by an enzyme label.

Data set [2] can be described thus: In-vivo inhibition of 11beta-HSD1 activity in C57BL/6 mouse epididymal fat assessed as reduction in cortisone to-cortisol conversion at 30 mg/kg, po measured after 6 hrs by ELISA. The data set is classed as functional. To be noted: C57BL/6, Epididymal fat pad. The method, boiled down: as §1
Data set [3] in a line: In-vivo inhibition of 11beta-HSD1 activity in C57BL/6 mouse epididymal fat assessed as reduction in cortisone to-cortisol conversion at 30 mg/kg, po measured after 2 hrs by ELISA. To be noted: C57BL/6, Epididymal fat pad. The data set is classed as functional. The method, boiled down:
as §1

Data set [4] in a line: In-vivo inhibition of 11beta-HSD1 activity in C57BL/6 mouse liver assessed as reduction in cortisone to-cortisol conversion at 3 mg/kg, po measured after 6 hrs by ELISA. Conditions: C57BL/6, Liver. The data set is classed as functional. The method, boiled down: as §1
Data set [5] is described as follows: Protein binding in mouse plasma. The data set is classed as ADME, cell-free. Conditions: read-out: PPB.
Data set [6] can be described thus: Unbound drug level in mouse plasma at 10 mg/kg, po measured after 2 hrs post dose. Conditions: in vivo. The data set is classed as ADME, organism-based.
Data set [7] can be described thus: In-vivo inhibition of 11beta-HSD1 activity in C57BL/6 mouse epididymal fat assessed as reduction in cortisone to-cortisol conversion at 10 mg/kg, po measured after 2 hrs by ELISA. Conditions: C57BL/6, Epididymal fat pad. The data set is classed as functional. The method, boiled down: as §1
Data set [8] deals with T1, Mineralocorticoid receptor (Homo sapiens, UniProt P08235).
T1 sequence (P08235 whole entry): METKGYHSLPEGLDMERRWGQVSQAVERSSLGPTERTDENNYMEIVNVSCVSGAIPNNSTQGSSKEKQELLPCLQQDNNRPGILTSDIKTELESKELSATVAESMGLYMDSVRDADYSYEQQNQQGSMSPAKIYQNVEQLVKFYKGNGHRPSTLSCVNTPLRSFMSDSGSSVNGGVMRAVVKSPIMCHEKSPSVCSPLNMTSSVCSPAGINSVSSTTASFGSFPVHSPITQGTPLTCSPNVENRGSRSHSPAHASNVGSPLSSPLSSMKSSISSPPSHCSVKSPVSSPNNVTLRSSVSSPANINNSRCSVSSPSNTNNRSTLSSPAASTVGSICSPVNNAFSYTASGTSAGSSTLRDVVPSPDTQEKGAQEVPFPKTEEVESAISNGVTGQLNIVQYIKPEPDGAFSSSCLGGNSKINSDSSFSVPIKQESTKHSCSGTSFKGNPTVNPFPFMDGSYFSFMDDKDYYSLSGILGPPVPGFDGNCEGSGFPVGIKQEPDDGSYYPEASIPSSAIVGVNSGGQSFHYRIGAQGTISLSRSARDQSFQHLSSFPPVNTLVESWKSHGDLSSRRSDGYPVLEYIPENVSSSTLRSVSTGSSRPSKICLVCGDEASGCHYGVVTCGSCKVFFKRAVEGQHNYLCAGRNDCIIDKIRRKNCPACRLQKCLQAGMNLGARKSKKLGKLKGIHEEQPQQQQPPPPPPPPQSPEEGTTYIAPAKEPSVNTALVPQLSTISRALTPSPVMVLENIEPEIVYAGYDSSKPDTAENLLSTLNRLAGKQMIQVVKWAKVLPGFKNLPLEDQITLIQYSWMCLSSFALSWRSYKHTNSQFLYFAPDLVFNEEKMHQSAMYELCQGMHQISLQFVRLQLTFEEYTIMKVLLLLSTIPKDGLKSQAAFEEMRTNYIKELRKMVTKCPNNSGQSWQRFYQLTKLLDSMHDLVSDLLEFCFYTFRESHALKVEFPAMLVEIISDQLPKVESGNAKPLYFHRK
The data set is described as follows: Agonist activity at mineralocorticoid receptor (unknown origin).

Data set [9] can be described thus: Volume of distribution at steady state in dog at 0.5 mg/kg, iv. The data set is classed as ADME, organism-based, Canis lupus familiaris. Conditions: in vivo, read-out: Vdss. The method, boiled down: (§2)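 Single-dose PK study. The iv dose was given in 10% hydroxypropyl-β-cyclodextrin and the oral dose in 0.5% methylcellulose/1% Tween80. Mouse and rat received 1 mg/kg iv and 5 mg/kg po. Dog received 0.5 mg/kg iv and 4 mg/kg po. CL, Vss, t1/2, AUC, Cmax, tmax and F were derived.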

The nature of data set [10]: AUC in dog at 0.5 mg/kg, iv. The data set is classed as ADME, organism-based, Canis lupus familiaris. Further details: dose 0.5 mg/kg. To be noted: in vivo.
The nature of data set [11]: Cmax in mouse at 5 mg/kg, po. To be noted: in vivo. The data set is classed as ADME, organism-based. Further details: route oral, dose 5 mg/kg.
Data set [12] can be described thus: AUC in mouse at 5 mg/kg, po. The data set is classed as ADME, organism-based. The arrangement: dose 5 mg/kg. To be noted: in vivo.
Data set [13] in a line: AUC in rat at 5 mg/kg, po. Further details: dose 5 mg/kg. The data set is classed as ADME, organism-based. To be noted: in vivo.
A short description of data set [14]: Oral bioavailability in rat at 5 mg/kg. The data set is classed as ADME, organism-based. Conditions: in vivo. The method, boiled down: as §2
A short description of data set [15]: Drug level in mouse liver at 10 mg/kg, po measured after 2 hrs post dose. The data set is classed as ADME, organism-based. To be noted: in vivo. The method, boiled down:
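C57BL/6 mice given a single oral 10 mg/kg dose in 0.5% methylcellulose plus 1% Tween80. Sacrifice at 2 h post-dose, with collection of brain, liver, adipose and plasma. Compound concentration expressed as nmol/g, along with tissue/plasma ratio.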

Data set [16] is described as follows: Toxicity in dog assessed as induction of abnormal changes in cardiovascular system up to 400 mg/kg, po. To be noted: in vivo. The data set is classed as organism-based, Canis lupus familiaris. The method, boiled down:
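Dogs fitted with telemetry were given oral doses of up to 400 mg/kg. Cardiovascular and respiratory systems were monitored for abnormal changes.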

Data set [17] can be described thus: Reduction in HbA1c level in C57BL/6-Lep^ob (ob/ob) mouse at 20 mg/kg, po dosed once daily for 25 days relative to control. The data set is classed as functional. Conditions: time 25 day. The arrangement: scale not given: the % may be the effect or the level left. The method, boiled down: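 Eight-week-old male ob/ob mice were dosed orally once daily for 25 days with vehicle (sterile water, 0.5% methylcellulose, 1% Tween80), test compound 20 mg/kg, metformin 300 mg/kg, or the combination. Baseline postprandial glucose and HbA1c were checked from tail-vein blood. Changes in HbA1c and non-fasting blood glucose were expressed relative to the vehicle group.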

Data set [18] concerns Mus musculus. Put plainly: Improvement in lipid profile in C57BL/6-Lep^ob (ob/ob) mouse assessed as LDL cholesterol level at 20 mg/kg, po dosed once daily for 25 days (reference value: 30.3 +/- 0.8 mg/dl). The data set is classed as functional. To be noted: time 25 day.
The subject of data set [19] is Mus musculus. Put plainly: Toxicity in mouse assessed as induction of abnormal changes in central nervous system up to 1000 mg/kg, po. To be noted: in vivo.
Data set [20] can be described thus: Reduction in nonfasting blood glucose level in C57BL/6-Lep^ob (ob/ob) mouse at 20 mg/kg, po dosed once daily for 25 days relative to control. Further details: scale not given: the % may be the effect or the level left. Conditions: time 25 day.
In data set [21] the test system is Mus musculus. Put plainly: Improvement in lipid profile in C57BL/6-Lep^ob (ob/ob) mouse assessed as triglyceride level at 20 mg/kg, po dosed once daily for 25 days co-treated with 300 mg/kg. po QD for 25 days metformin (reference value: 90.9 +/- 5.5 mg/dl). Conditions: time 25 day.

A value given as a limit tells only on which side of the number the result lay.

The term inhibition in vivo denotes the drop in the measured response relative to a control, in per cent. As usually defined, the EC50 is the midpoint of the concentration-response curve. The AUC is the area under the concentration-time curve, a measure of exposure. In general, Cmax refers to the highest concentration seen after dosing. By bioavailability is commonly meant dose-corrected exposure relative to a reference, in per cent. For `C[C@@H]1CN(c2ccc(S(C)(=O)=O)cc2F)CCN1c1nccc(C(=O)NC2C3CC4CC2CC(O)(C4)C3)n1` (stereo partly specified), the inhibition entry in the data set with Mus musculus [1] is “Dose-dependent effect”. Moreover, the results for the inhibition in vivo at 30 mg/kg in data set [2] and in [3] were 93% and 92%, respectively. For the same compound, the inhibition in vivo at 3 mg/kg in data set [4] came out at 71%. The fraction unbound in data set [5] turned out to be 0.01. The “Cp(f)” value in [6] stood at 100 nM. Moreover, the inhibition in vivo at 10 mg/kg in [7] was found to be 88%. The EC50 in data set [8] is > 5 µM. Further, the Vd in data set [9] amounted to 2.4 L/kg. The AUC in [10] amounted to 1470 ng·h/mL; in data set [12] it was 11300 ng·h/mL; in [13], 3390 ng·h/mL. For the same compound, the concentration in [11] peaked (Cmax) at 2210 ng/mL. In addition, the bioavailability in data set [14] is 60%. In addition, the Drug uptake in [15] stood at 31 nmol/g. In addition, the Activity entry in data set [16] was “Non-Toxic”; in [17], 1.2%; in the data set with Mus musculus [18], 17.1 mg/dL; in the data set with Mus musculus [19], “Non-Toxic”; in data set [20] it was 26%; with Mus musculus [21] it was 84.1 mg/dL.
